# Test results published in PubChem BioAssay.
# Calls of active or inactive are those of the source.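 Rule for the calls, unless noted: active = viability at or under a set limit in both replicates, limit being median viability minus 3 SD (cut at about 48% in these data, passing the limit was not always enough); inconclusive = at or under the limit in just one replicate; inactive = at or above the limit in both replicates.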
# What was measured:
# [1] = Her2 expression decrease, cell viability multiplex – SKBR3 breast tumor cells, AlphaScreen, ATP viability, primary screen (AID 461;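 active = Her2 level under about 52% in both replicate screens, with viability over 70% of control, limit read from the data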;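 for Her2 level: lower value means less Her2 protein in the cells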;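 for viability: percent of carrier control wells set as 100% viability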); settings: SKBR3 Her2 protein level, 18-24 h, measured here: SKBR3 viability, ATP luminescence, at 10 µM
# [2] = target: Receptor tyrosine-protein kinase erbB-2 (Homo sapiens) (UniProt P04626); test: as above; settings: 18-24 h, at 10 µM, stronger effect = lower value
# Receptor tyrosine-protein kinase erbB-2 (Homo sapiens), sequence (P04626 whole entry, looked up): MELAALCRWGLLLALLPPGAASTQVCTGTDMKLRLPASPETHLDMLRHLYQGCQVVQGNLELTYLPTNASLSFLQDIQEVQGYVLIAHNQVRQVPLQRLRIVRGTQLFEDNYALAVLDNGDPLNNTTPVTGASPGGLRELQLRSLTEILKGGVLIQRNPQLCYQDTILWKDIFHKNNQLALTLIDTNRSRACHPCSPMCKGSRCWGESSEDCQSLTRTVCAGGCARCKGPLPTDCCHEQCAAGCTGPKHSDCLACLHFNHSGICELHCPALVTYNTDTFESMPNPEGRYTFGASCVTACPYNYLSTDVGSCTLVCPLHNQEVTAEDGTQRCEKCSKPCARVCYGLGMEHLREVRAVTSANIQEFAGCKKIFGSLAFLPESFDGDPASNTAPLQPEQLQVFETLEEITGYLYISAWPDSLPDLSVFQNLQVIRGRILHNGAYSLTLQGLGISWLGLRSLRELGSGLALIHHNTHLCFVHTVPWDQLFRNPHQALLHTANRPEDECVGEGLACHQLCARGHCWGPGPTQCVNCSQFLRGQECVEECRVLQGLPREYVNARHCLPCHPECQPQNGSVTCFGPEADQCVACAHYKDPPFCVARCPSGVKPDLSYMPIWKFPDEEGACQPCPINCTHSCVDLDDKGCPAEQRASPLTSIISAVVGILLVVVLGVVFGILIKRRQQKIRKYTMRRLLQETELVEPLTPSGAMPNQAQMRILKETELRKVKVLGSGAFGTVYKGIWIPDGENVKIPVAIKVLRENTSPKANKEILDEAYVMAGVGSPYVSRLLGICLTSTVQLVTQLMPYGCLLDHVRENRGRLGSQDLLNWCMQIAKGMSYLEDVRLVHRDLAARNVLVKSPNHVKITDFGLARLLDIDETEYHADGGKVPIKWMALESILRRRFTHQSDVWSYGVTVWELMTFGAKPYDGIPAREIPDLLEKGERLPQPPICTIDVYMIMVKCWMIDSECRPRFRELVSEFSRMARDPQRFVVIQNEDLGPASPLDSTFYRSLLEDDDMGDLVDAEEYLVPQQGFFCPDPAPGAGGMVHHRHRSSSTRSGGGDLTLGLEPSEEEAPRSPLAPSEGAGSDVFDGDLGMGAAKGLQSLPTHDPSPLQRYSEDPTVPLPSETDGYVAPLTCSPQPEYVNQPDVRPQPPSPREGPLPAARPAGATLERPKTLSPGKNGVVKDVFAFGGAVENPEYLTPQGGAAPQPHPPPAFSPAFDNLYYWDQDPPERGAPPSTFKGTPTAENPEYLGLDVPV
# [3] = reduced viability of SK-BR-3 breast cancer cells – cell-based, 24 h, human, pilot screen (AID 572;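 active = viability at or below 10% of carrier control in both of two separate runs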;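 note: compound exposure lasted between 18 and 24 h rather than exactly 24 h; 100% = carrier-treated control wells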); settings: SK-BR-3 viability, CellTiter-Glo luminescence, at 10 µM, stronger effect = lower value
# [4] = HUVEC growth inhibition – cell-based, human, primary screen (AID 575;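 active = viability at or below 30% in both replicate assays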;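 note: 100% = median of untreated cell wells with 0.1% DMSO on each plate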); settings: HUVEC proliferation, CellTiter-Glo luminescence, 72 h; at 10 µM; stronger effect = lower value
# How it was run: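 Test system: primary human umbilical vein endothelial cells. Quantity: 1250 cells/well. Compound: single 10 µM dose, 0.1% DMSO, from 5x medium stock. Timing: 72 h treatment at 37 °C. Detection: ATP-based CellTiter-Glo luminescent read. Benchmarks: vehicle and MePR control wells. Format: 384-well plates coated with collagen.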
# [5] = H69AR cell proliferation blockers – human, duplicate replicates, primary screen (AID 580); settings: H69AR lung tumor cells viability, ATP luminescence, 72 h; at 10 µM; stronger effect = lower value;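 note: 100% = mean luminescence of untreated wells and 0% = no signal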
# [6] = MRP1 drug-resistance reversers in H69AR cells – cell-based, doxorubicin co-treatment, pilot screen (AID 601;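 active = viability loss from added drug above about 55%, and viability with drug at most 40%, in both replicates, limit read from the data, passing the limit was not always enough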); settings: CellTiter-Glo, 72 h, at 10 µM; for differential viability (reversal): stronger effect = higher value
# [7] = yeast transport mutant growth inhibition pilot in 384-well plates, post-Golgi transport modulator project (AID 636; in the data active = inhibition above about 31%); settings: absorbance 615 nm, about 18 h, stronger effect = higher value
# [8] = growth suppression of yeast trafficking mutant, preliminary HTS, modulators of trafficking downstream of Golgi apparatus project, 1536-format plate, OD 615 nm (AID 637; in the data active = inhibition above about 30%); settings: yeast transport mutant growth, absorbance 615 nm, 18 h; stronger effect = higher value
# [9] = H69AR cells + 2 uM doxorubicin, measured here: viability with 2 uM doxorubicin, stronger effect = lower value
# [10] = H69AR cells, compound alone cytotoxicity
Structure (SMILES),viability [1],Her2 level [2],viability [3],viability [4],viability [5],differential viability (reversal) ([6]; H69AR cells + 2 uM doxorubicin),"viability [6, 9]","viability [6, 10]",inhibition [7],inhibition [8]
COc1cc(SC)ccc1C(=O)Nc1ccon1,98.5%,104% (inactive),98.5% (inactive),93% (inactive),101% (inactive),6.34% (inactive),94.5%,101%,0.27% (inactive),18.6% (inactive)
CCOc1ccc2ccccc2c1C(=O)N1CCN(c2ccccc2)CC1,95%,83.5% (inactive),95% (inactive),47.3% (inactive),9.8% (active),-57% (inactive),66.8%,9.8%,-2.8% (inactive),-10.6% (inactive)
CCCCCOC(=O)CSc1nnc(-c2cc(OC)c(OC)c(OC)c2)o1,84.5%,69.5% (inactive),84.5% (inactive),104% (inactive),104% (inactive),10.6% (inactive),93.2%,104%,-5% (inactive),-6.5% (inactive)
O=C(CSc1nnc(Cn2cnc3ccccc32)o1)c1ccccc1,124%,86.5% (inactive),124% (inactive),61.8% (inactive),73.3% (inactive),-9.91% (inactive),83.2%,73.3%,-6.84% (inactive),3.49% (inactive)
Cc1ccc(NC(=O)c2ccc(NS(=O)(=O)c3c(C)noc3C)cc2)cc1C,97%,81.5% (inactive),97% (inactive),84.1% (inactive),95% (inactive),11.6% (inactive),83.4%,95%,-2.24% (inactive),-4.55% (inactive)
CN(CC(=O)NCCC1=CCCCC1)S(=O)(=O)c1ccc2c(c1)CCC(=O)N2,79%,113% (inactive),79% (inactive),91.3% (inactive),110% (inactive),18% (inactive),91.7%,110%,-2.27% (inactive),-1.48% (inactive)
CC1(c2ccc(Cl)cc2)NC(=O)N(CC(=O)NC(=O)NCc2ccco2)C1=O (stereo not given),96%,80.5% (inactive),96% (inactive),61.5% (inactive),107% (inactive),26.4% (inactive),81%,107%,-3.82% (inactive),-0.33% (inactive)
CCOC(=O)C1CCN(C(=O)CSc2n[nH]c(=O)[nH]c2=O)CC1,109%,90% (inactive),109% (inactive),94.6% (inactive),102% (inactive),5.61% (inactive),96.7%,102%,-8.51% (inactive),3.67% (inactive)
O=C(COc1ncnc2ccccc12)NCc1ccc2c(c1)OCO2,100%,96% (inactive),100% (inactive),92.8% (inactive),92.6% (inactive),-1.82% (inactive),94.4%,92.6%,-4.21% (inactive),4.92% (inactive)
COC(=O)C1CCN(C(=O)NC(C)(C)C)CC1,110%,83% (inactive),110% (inactive),104% (inactive),105% (inactive),17.2% (inactive),87.3%,105%,-5.27% (inactive),8.73% (inactive)
CCCCOCCCNC(=O)c1ccccc1OCC,89%,88.5% (inactive),89% (inactive),108% (inactive),87.8% (inactive),9.53% (inactive),78.2%,87.8%,-3.72% (inactive),-4.67% (inactive)
COc1ccc2c(CC(=O)Nc3ccc(OC)c(NS(=O)(=O)c4ccc(F)cc4)c3)coc2c1,88%,85% (inactive),88% (inactive),70.2% (inactive),86.3% (inactive),-1.86% (inactive),88.1%,86.3%,-2.18% (inactive),-0.33% (inactive)
CCOC(=O)Cc1nn2c(=O)cc(C)nc2s1,116%,111% (inactive),116% (inactive),102% (inactive),102% (inactive),2.55% (inactive),99.4%,102%,-1.07% (inactive),1.64% (inactive)
COc1cc(C2=NOC(C(=O)NCc3ccc(F)cc3)C2)cc(OC)c1OC (stereo not given),84%,74.5% (inactive),84% (inactive),39.9% (inactive),31.6% (active),-52.3% (inactive),83.9%,31.6%,-4.74% (inactive),-1.43% (inactive)
